Screens deposited in PubChem by The Scripps Research Institute Molecular Screening Center.
Shown are actives, neighbours in structure and some others; about 2.1% of the full set was active somewhere.
PKA-R1A act = activates the PKA-R1A holoenzyme complex; P00514+P68181; PKA-R1A dissociation, Cy5-IP20 fluorescence polarization; scaled: DMSO 0%, 113 µM cGMP 100%; activation, % at 11.4 µM; 340,000 compounds, 0.083% hits;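 active = percent activation above the mean of all tested compounds plus 3 SD, cut at about 19% in these data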;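 note: higher means more PKAc released from R1A so a rise in polarization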
IMP-1 inh = inhibitors of Pseudomonas aeruginosa IMP-1 metallo-beta-lactamase | purified IMP-1, nitrocefin hydrolysis, epi-absorbance fluorescence | inhibition, % at 5.6 µM | 290,000 compounds, 0.45% hits;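 active = inhibition above the mean plus 3 SD of all compounds in the same screening run, cut at about 4.5% in these data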;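 note: 0% = IMP-1 with DMSO and 100% = DMSO wells lacking enzyme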
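Assay system: purified recombinant IMP-1 beta-lactamase. Input: IMP-1 0.2 nM before substrate addition. Buffer or medium: Zinc- and detergent-supplemented HEPES buffer, pH 7.1. Schedule: 25 °C, 15 min preincubation, 25 min reaction. Signal: Epi-absorbance fluorescence, 480 nm excitation, 530 nm emission. Evaluation: percent inhibition from optical density relative to buffer-blank wells.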
VIM-2 inhibitor = blocks Pseudomonas aeruginosa VIM-2 metallo-beta-lactamase; purified VIM-2, nitrocefin hydrolysis, epi-absorbance fluorescence; inhibition, % at 5.6 µM; 290,000 compounds, 0.89% hits;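 active = inhibition above the mean of all tested compounds plus 3 SD, cutoff set per screening run, cut at about 7.5% in these data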;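 note: red hydrolysis product quenches plate fluorescence so inhibitors raise well fluorescence; 0% = enzyme with DMSO and 100% = DMSO without enzyme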
MsrA act = activators of bovine methionine sulfoxide reductase A. purified bovine MsrA, absorbance read-out. activation, % at 10.6 µM. 360,000 compounds, 0.3% hits; in the data active = activation above about 7.5%;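 note: 0% = vehicle and 100% = reference activator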
MsrA inh = bovine MsrA inhibition; inhibition, % at 15.5 µM; AID 651718; 360,000 compounds, 0.75% hits; purified bovine MsrA, absorbance read-out; in the data active = inhibition above about 4.5%;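 note: 0% = vehicle wells with enzyme and 100% = reference inhibitor wells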
PKA-R2B act = activates the human PKA-R2B holoenzyme complex. PKA-R2B holoenzyme dissociation, Cy5-IP20 fluorescence polarization; R2B truncated from residue 108, S112A mutant; 0% DMSO only, 100% 113 µM cGMP. AID 504700. activation, % at 11.4 µM. 340,000 compounds, 0.079% hits;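 active = activation above a cutoff set at the mean over all compounds plus 3 SD, cut at about 18% in these data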;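 note: higher means more holoenzyme dissociation and a rise in polarization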
Target sequence (P31323 whole entry, looked up, other chains not shown, the tested form may be a part): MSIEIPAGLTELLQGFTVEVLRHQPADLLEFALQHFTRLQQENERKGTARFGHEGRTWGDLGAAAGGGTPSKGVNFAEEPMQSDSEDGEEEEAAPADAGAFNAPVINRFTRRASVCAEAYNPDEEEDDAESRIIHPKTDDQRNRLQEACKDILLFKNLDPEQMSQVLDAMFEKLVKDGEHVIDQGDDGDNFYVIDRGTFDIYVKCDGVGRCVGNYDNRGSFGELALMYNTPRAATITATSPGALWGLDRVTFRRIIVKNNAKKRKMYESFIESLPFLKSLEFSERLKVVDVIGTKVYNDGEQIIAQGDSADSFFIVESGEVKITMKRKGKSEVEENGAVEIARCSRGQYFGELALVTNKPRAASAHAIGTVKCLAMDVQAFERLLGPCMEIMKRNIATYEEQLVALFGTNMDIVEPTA
MsrA activ conf = bovine methionine sulfoxide reductase A activation confirmed. 1,000 compounds, 12% hits. purified bovine MsrA, absorbance read-out. activation, % at 10.6 µM. shares compounds with MsrA act; in the data active = activation above about 4%;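 note: enzyme coupled to thioredoxin and thioredoxin reductase with NADPH; 0% = vehicle wells and 100% = reference activator wells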
An asterisk follows results filed as active; . = not tested or not shown.

SMILES	PKA-R1A act	IMP-1 inh	VIM-2 inhibitor	MsrA act	MsrA inh	PKA-R2B act	MsrA activ conf
CCNC1=C(Cl)C(=O)c2ccccc2C1=O	-2	-2	-1	12*	0	7	4.0*
CC12C=CC(C)(C3C(=O)NC(=O)C31)C1C3C(=O)NC(=O)C3C12 (stereo unspecified)	.	.	.	.	1	.	.
CCOc1ccccc1OCCCNCc1ccco1	-2	-2	-2	13*	0	1	-1
COc1ccc(CN(Cc2cccnc2)S(=O)(=O)c2ccc(-n3cnnn3)c(OC)c2)cc1	-17	-3	-1	8.1*	-1	-2	-1
Cc1ccc(S(=O)(=O)NC2=C(N3CCN(Cc4ccccc4)CC3)C(=O)c3ccccc3C2=O)cc1	0	-7	0	7.8*	-1	6	-1
Cc1ccc(-c2cc3c(nn2)-c2ccccc2C3=O)cc1	-4	-1	-1	5	-1	-5	.
C[C@H](CO)N1C[C@H](C)[C@@H](CN(C)Cc2ccc(-c3ccccc3)cc2)Oc2c(NS(=O)(=O)c3cccs3)cccc2C1=O	-4	.	.	-1	-1	-4	.
CN1CCC(N2CCN(C3CN(Cc4cn(Cc5ccc(C(F)(F)F)cc5)nn4)S(=O)(=O)C3)CC2)CC1 (stereo unspecified)	.	.	.	-2	0	.	.
O=C(c1ccc(N2CCN(C(=O)c3ccc(F)cc3F)CC2)cc1)c1cccc(F)c1	-6	-1	0	-2	1	-5	.
COC(=O)Nc1nnc(COc2ccccc2)s1	.	-2	-2	8.9*	0	.	-2
COP(=O)(OC)C(=NNS(=O)(=O)c1ccc(C)cc1)c1ccccc1	-14	.	.	-11	0	4	.
O=C(Nc1c2c(nn1-c1ccc([N+](=O)[O-])cc1)CS(=O)(=O)C2)c1ccccc1F	-3	-3	0	7.9*	1	5	-1
COC(=O)c1c(-c2ccc(C)cc2)csc1NC(=O)c1c(-c2ccccc2)noc1C	.	-1	1	.	1	.	.
CC(C)C[C@@H]1O[C@H](CCc2ccccc2)Cc2[nH]c(=S)[nH]c(=O)c21	.	.	.	10*	-1	.	-1
O=C(Nc1ccc2c(c1)OCCO2)NC12CC3CC(CC(C3)C1)C2	-3	-2	-1	9.1*	0	-3	1
COc1ccccc1CNC(=O)CCCn1nc(C)c2c(C)n(-c3ccccc3)nc2c1=O	-6	1	-2	12*	0	-5	-3
CC1(CN2CCCC2)CCC(NC(=O)C(c2ccccc2)c2ccccc2)C(C)(C)O1 (stereo unspecified)	-4	.	.	-2	1	-3	.
CC(=O)NCCc1ccc(S(=O)(=O)Nc2ccc(NC(=O)c3ccc(F)cc3)cc2)cc1	-2	-1	-3	-1	1	0	.
COc1ccc2cc3cc(C(=O)NCCC(C)C)oc3nc2c1	-12	-1	0	-2	1	1	.
CCOc1cc(/C=N/NC(=O)c2cc(C)[nH]n2)ccc1OC(=O)c1ccc([N+](=O)[O-])cc1	.	-2	-1	.	.	.	.
COc1cc(C(C)=O)ccc1OCC(O)CNCC1(N2CCCCC2)CCCCC1 (stereo unspecified)	3	-7	-1	19*	1	4	0
CC(C)Oc1cccc(C(=O)C2CCCN(C(=O)CCc3cnn(C)c3)C2)c1 (stereo unspecified)	-3	-1	-1	-8	-1	-9	.
COC(=O)[C@]12C[C@H](CC(=O)NCc3cccs3)C(=O)N(CCc3ccc(OC)c(OC)c3)C1=C[C@H](C(C)(C)C)O[C@@H]2C	.	.	.	.	0	.	.
Oc1cccc2oc(=S)[nH]c12	1	.	.	12*	1	-5	-1
N#C/C(=C(/O)c1cc2ccccc2o1)c1nc2ccccc2s1	3	-1	-3	-2	0	4	.
CN(CC1COc2ccccc2O1)C(=O)Cn1cc(C(F)(F)F)ccc1=O (stereo unspecified)	-3	.	.	-1	0	8	.
COC(=O)c1ccc(-c2ccco2)n1Cc1cccc(C)c1	5	2	-5	-3	1	-5	.
S=C1NC[C@H](Cc2ccccc2)N1CC1CCN(CCCC2CCCCC2)CC1	.	.	.	.	0	.	.
O=Nc1c(O)c2ccccc2c2ccccc12	-7	.	.	20*	0	2	13*
Cc1ccc(C(=O)OCC(=O)NC2CCCCC2)cc1S(=O)(=O)N1CCCCC1	1	.	.	8.4*	0	-3	-2
